Activity calls are given as the source filed them. No cut-off for these calls is given here.
Experiments:
[1] = Drug metabolism in human SW1990 cells assessed as nitric oxide release at 10 uM measured after 8 hrs by Griess assay; assay type: ADME, cell-based; details: sw1990, 8 h
Procedure, shortened: (§1)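 Cells exposed 8 h to 10 µM compound. Nitrite measured by Griess reagent kit at 540 nm against a NaNO₂ calibration curve. Mean ± SD, n = 3.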

PC-3 [2] = experiment: Cytotoxicity against human PC-3 cells assessed as reduction in cell viability measured after 48 hrs in presence of CuCl2 by MTT assay; assay type: functional, cell-based; details: PC-3, 48 h
Procedure, shortened: (§2)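 Cells seeded 6 × 10⁴ per well, cultured 24 h at 37 °C under 5% CO₂, then exposed to compound for 48 h, with or without 50 µM CuCl₂ or FeCl₃ co-incubation. MTT added for 4 h at 37 °C, formazan dissolved in DMSO, A490 read. IC50 reported as mean (SD), n = 3.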

HepG2 [3] = experiment: Cytotoxicity against human HepG2 cells assessed as reduction in cell viability measured after 48 hrs by MTT assay; assay type: functional, cell-based; details: HepG2, 48 h; procedure, shortened: as §2
HepG2 [4] = experiment: Cytotoxicity against human HepG2 cells assessed as reduction in cell viability measured after 48 hrs in presence of CuCl2 by MTT assay; assay type: functional, cell-based; details: HepG2, 48 h; procedure, shortened: as §2
MCF7 [5] = experiment: Cytotoxicity against human MCF7 cells assessed as reduction in cell viability measured after 48 hrs in presence of CuCl2 by MTT assay; assay type: functional, cell-based; details: MCF7, 48 h; procedure, shortened: as §2
A549 [6] = experiment: Cytotoxicity against human A549 cells assessed as reduction in cell viability measured after 48 hrs in presence of FeCl3 by MTT assay; assay type: functional, cell-based; details: A549, 48 h
[7] = Metal chelating activity assessed as compound-Fe3+ complex formation measured after 40 mins by calcein dye based fluorescence assay; details: dose 10-50 µM
Procedure, shortened: (§3)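 Calcein (10 µM) in 50 mM HEPES was quenched by 10 µM CuCl₂ (or FeCl₃ for the Fe³⁺ arm). Chelator was added from DMSO stock to a final 10 or 50 µM and incubated 40 min at room temperature. Recovery rate was calculated from fluorescence (λex 485 / λem 520 nm); n = 3.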

PC-3 [8] = experiment: Cytotoxicity against human PC-3 cells assessed as reduction in cell viability measured after 48 hrs by MTT assay; assay type: functional, cell-based; details: PC-3, 48 h; procedure, shortened: as §2
PANC-1 [9] = experiment: Cytotoxicity against human PANC-1 cells assessed as reduction in cell viability at 10 uM measured after 48 hrs by MTT assay; assay type: functional, cell-based
Procedure, shortened: (§4)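 MTT assay with 48 h compound exposure at 10 or 20 µM. Cells seeded 6 × 10⁴ per well and grown 24 h beforehand. MTT 4 h, DMSO solubilisation, A490 read. Percent cell death given as mean ± SD, n = 3.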

[10] = Metal chelating activity assessed as compound-Cu2+ complex formation measured after 40 mins by calcein dye based fluorescence assay; details: dose 10-50 µM; procedure, shortened: as §3
PANC-1 [11] = experiment: Cytotoxicity against human PANC-1 cells assessed as reduction in cell viability measured after 48 hrs in presence of CuCl2 by MTT assay; assay type: functional, cell-based; details: PANC-1, 48 h; procedure, shortened: as §2
PANC-1 [12] = experiment: Cytotoxicity against human PANC-1 cells assessed as reduction in cell viability measured after 48 hrs in presence of FeCl3 by MTT assay; assay type: functional, cell-based; details: PANC-1, 48 h; procedure, shortened: as §2
A549 [13] = experiment: Cytotoxicity against human A549 cells assessed as reduction in cell viability at 10 to 20 uM measured after 48 hrs by MTT assay; assay type: functional, cell-based; details: dose 10-20 µM
HeLa [14] = experiment: Cytotoxicity against human HeLa cells assessed as reduction in cell viability at 10 to 20 uM measured after 48 hrs by MTT assay; assay type: functional, cell-based; details: dose 10-20 µM
HeLa [15] = experiment: Cytotoxicity against human HeLa cells assessed as reduction in cell viability measured after 48 hrs in presence of FeCl3 by MTT assay; assay type: functional, cell-based
MCF7 [16] = experiment: Cytotoxicity against human MCF7 cells assessed as reduction in cell viability measured after 48 hrs in presence of FeCl3 by MTT assay; assay type: functional, cell-based; details: MCF7, 48 h; procedure, shortened: as §2
MCF7 [17] = experiment: Cytotoxicity against human MCF7 cells assessed as reduction in cell viability measured after 48 hrs by MTT assay; assay type: functional, cell-based; details: MCF7, 48 h; procedure, shortened: as §2
SW1990 [18] = experiment: Cytotoxicity against human SW1990 cells assessed as reduction in cell viability measured after 48 hrs by MTT assay; assay type: functional, cell-based; details: SW1990, 48 h; procedure, shortened: as §2
[19] = Cytotoxicity against human H6C7 cells assessed as reduction in cell viability measured after 48 hrs by MTT assay; assay type: cell-based; details: H6C7, 48 h; procedure, shortened: as §2
HCT-116 [20] = experiment: Cytotoxicity against human HCT-116 cells assessed as reduction in cell viability measured after 48 hrs by MTT assay; assay type: functional, cell-based; details: HCT-116, 48 h; procedure, shortened: as §2
[21] = Drug metabolism in human PANC-1 cells assessed as nitric oxide release at 10 uM measured after 8 hrs by Griess assay; assay type: ADME, cell-based; details: panc-1, 8 h; procedure, shortened: as §1
HeLa [22] = experiment: Cytotoxicity against human HeLa cells assessed as reduction in cell viability measured after 48 hrs in presence of CuCl2 by MTT assay; assay type: functional, cell-based
HepG2 [23] = experiment: Cytotoxicity against human HepG2 cells assessed as reduction in cell viability at 10 to 20 uM measured after 48 hrs by MTT assay; assay type: functional, cell-based; details: dose 10-20 µM; procedure, shortened: as §4
HepG2 [24] = experiment: Cytotoxicity against human HepG2 cells assessed as reduction in cell viability measured after 48 hrs in presence of FeCl3 by MTT assay; assay type: functional, cell-based; details: HepG2, 48 h; procedure, shortened: as §2
PANC-1 [25] = experiment: Cytotoxicity against human PANC-1 cells assessed as reduction in cell viability at 20 uM measured after 48 hrs by MTT assay relative to control; assay type: functional; procedure, shortened: as §4
HCT-116 [26] = experiment: Cytotoxicity against human HCT-116 cells assessed as reduction in cell viability measured after 48 hrs in presence of CuCl2 by MTT assay; assay type: functional, cell-based; details: HCT-116, 48 h; procedure, shortened: as §2
PC-3 [27] = experiment: Cytotoxicity against human PC-3 cells assessed as reduction in cell viability measured after 48 hrs in presence of FeCl3 by MTT assay; assay type: functional, cell-based; details: PC-3, 48 h; procedure, shortened: as §2
A549 [28] = experiment: Cytotoxicity against human A549 cells assessed as reduction in cell viability measured after 48 hrs in presence of CuCl2 by MTT assay; assay type: functional, cell-based; details: A549, 48 h
HCT-116 [29] = experiment: Cytotoxicity against human HCT-116 cells assessed as reduction in cell viability measured after 48 hrs in presence of FeCl3 by MTT assay; assay type: functional, cell-based; details: HCT-116, 48 h; procedure, shortened: as §2
[30] = Cytotoxicity against human RWPE2 cells assessed as reduction in cell viability measured after 48 hrs by MTT assay; assay type: cell-based; details: RWPE2, 48 h; procedure, shortened: as §2
MCF7 [31] = experiment: Cytotoxicity against human MCF7 cells assessed as reduction in cell viability at 10 to 20 uM measured after 48 hrs by MTT assay; assay type: functional, cell-based; details: dose 10-20 µM; procedure, shortened: as §4
A549 [32] = experiment: Cytotoxicity against human A549 cells assessed as reduction in cell viability measured after 48 hrs by MTT assay; assay type: functional, cell-based; details: A549, 48 h
SW1990 [33] = experiment: Cytotoxicity against human SW1990 cells assessed as reduction in cell viability measured after 48 hrs in presence of FeCl3 by MTT assay; assay type: functional, cell-based; details: SW1990, 48 h; procedure, shortened: as §2
PANC-1 [34] = experiment: Cytotoxicity against human PANC-1 cells assessed as reduction in cell viability measured after 48 hrs by MTT assay; assay type: functional, cell-based; details: PANC-1, 48 h; procedure, shortened: as §2
SW1990 [35] = experiment: Cytotoxicity against human SW1990 cells assessed as reduction in cell viability measured after 48 hrs in presence of CuCl2 by MTT assay; assay type: functional, cell-based; details: SW1990, 48 h; procedure, shortened: as §2
HeLa [36] = experiment: Cytotoxicity against human HeLa cells assessed as reduction in cell viability measured after 48 hrs by MTT assay; assay type: functional, cell-based
SW1990 [37] = experiment: Cytotoxicity against human SW1990 cells assessed as reduction in cell viability at 10 to 20 uM measured after 48 hrs by MTT assay; assay type: functional, cell-based; details: dose 10-20 µM; procedure, shortened: as §4
SW1990 [38] = experiment: Induction of apoptosis in human SW1990 cells at 12 uM measured after 24 hrs by Annexin V-FITC/propidium iodide staining based flow cytometry; assay type: functional, cell-based
Procedure, shortened: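 SW1990 cells seeded 5 × 10⁵ per well and grown 24 h, then treated 24 h at 8 or 12 µM. Optional 1 h pretreatment with 20 mM NAC or 50 µM carboxyl-PTIO before 12 µM treatment. Cells stained with annexin V-FITC 15 min and PI 5 min at room temperature in the dark, then analysed by flow cytometry. Mean ± SD, n = 3.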

SMILES: O=C(c1ccc2cccc(O)c2n1)N1CCC(Oc2no[n+]([O-])c2S(=O)(=O)c2ccccc2)CC1
- Drug metabolism [1]: Metabolite_Detected
- IC50 (PC-3 [2]): 5.02 µM
- IC50 (HepG2 [3]): 14.6 µM
- IC50 (HepG2 [4]): 4.05 µM
- IC50 (MCF7 [5]): 3.07 µM
- IC50 (A549 [6]): 12.4 µM
- Activity [7]: Dose-dependent effect
- IC50 (PC-3 [8]): 10.4 µM
- Activity (PANC-1 [9]): Active
- Activity [10]: Dose-dependent effect
- IC50 (PANC-1 [11]): 1.32 µM
- IC50 (PANC-1 [12]): 14.8 µM
- Activity (A549 [13]): Active
- Activity (HeLa [14]): Active
- IC50 (HeLa [15]): 37.9 µM
- IC50 (MCF7 [16]): 17 µM
- IC50 (MCF7 [17]): 15.4 µM
- IC50 (SW1990 [18]): 6.59 µM
- IC50 [19]: 13.2 µM
- IC50 (HCT-116 [20]): 11.2 µM
- Drug metabolism [21]: Metabolite_Detected
- IC50 (HeLa [22]): 9.77 µM
- Activity (HepG2 [23]): Active
- IC50 (HepG2 [24]): 19.9 µM
- Activity (PANC-1 [25]): 82.3%
- IC50 (HCT-116 [26]): 3.29 µM
- IC50 (PC-3 [27]): 14.6 µM
- IC50 (A549 [28]): 2.16 µM
- IC50 (HCT-116 [29]): 17.2 µM
- IC50 [30]: 7.04 µM
- Activity (MCF7 [31]): Active
- IC50 (A549 [32]): 7.8 µM
- IC50 (SW1990 [33]): 10.6 µM
- IC50 (PANC-1 [34]): 9.05 µM
- IC50 (SW1990 [35]): 0.79 µM
- IC50 (HeLa [36]): 33.9 µM

SMILES: O=C(/C=C/c1ccc2cccc(O)c2n1)NCCCOc1no[n+]([O-])c1S(=O)(=O)c1ccccc1
- Activity [7]: Dose-dependent effect
- Activity (PANC-1 [9]): Active
- Activity [10]: Dose-dependent effect
- Activity (A549 [13]): Active
- Activity (HeLa [14]): Active
- Activity (HepG2 [23]): Active
- Activity (PANC-1 [25]): Active
- Activity (MCF7 [31]): Active

SMILES: O=C(c1ccc2cccc(O)c2n1)N1CCN(CCOc2no[n+]([O-])c2S(=O)(=O)c2ccccc2)CC1
- Activity [7]: Dose-dependent effect
- Activity (PANC-1 [9]): Active
- Activity [10]: Dose-dependent effect
- Activity (A549 [13]): Active
- Activity (HeLa [14]): Active
- Activity (HepG2 [23]): Active
- Activity (PANC-1 [25]): Active
- Activity (MCF7 [31]): Active

SMILES: O=C(/C=C\c1ccc2cccc(O)c2n1)N1CCC(Oc2no[n+]([O-])c2S(=O)(=O)c2ccccc2)CC1
- Activity [7]: Dose-dependent effect
- Activity (PANC-1 [9]): Active
- Activity [10]: Dose-dependent effect
- Activity (A549 [13]): Active
- Activity (HeLa [14]): Active
- Activity (HepG2 [23]): Active
- Activity (PANC-1 [25]): Active
- Activity (MCF7 [31]): Active

SMILES: O=C(NCCCOc1no[n+]([O-])c1S(=O)(=O)c1ccccc1)c1ccc2cccc(OCc3ccccc3)c2n1
- Activity (SW1990 [37]): inactive
- Activity (SW1990 [38]): Active

Source: ChEMBL document CHEMBL4732146, “Nitric oxide-donating and reactive oxygen species-responsive prochelators based on 8-hydroxyquinoline as anticancer agents” (Eur J Med Chem, 2021)
